Compound activity deposited in PubChem BioAssay by The Scripps Research Institute Molecular Screening Center.
Sampled rows, rich in hits. Any-hit rate of the full collection: about 2.8%.
PAFAH2 FP inh: inhibitors of human PAFAH2; Q99487; recombinant PAFAH2, FP-rhodamine activity probe, fluorescence polarization; inhibition, % at 3.39 µM; hit rate 0.99% among 340,000;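 active = inhibition above the mean over all tested compounds plus 3 SD, cut at about 30% in these data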;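 note: inhibitors block probe labeling of enzyme so polarization drops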
ABHD4 inh: inhibitors of mouse ABHD4 | inhibition, % at 8.92 µM | AID 720543 | hit rate 0.54% among 370,000 | purified mABHD4, FP-Rh probe fluorescence polarization | Q8VD66;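 active = inhibition exceeding the mean over every tested compound plus 3 SD, cut at about 30% in these data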
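system = mouse ABHD4 enzyme, wild type | medium = HEPES pH 7.0, NaCl, Pluronic buffer | also added = FP-Rh probe | incubation = Enzyme–compound pre-incubation 45 min, then probe 60 min, both 25 °C | technique = fluorescence polarization, excitation 525 nm, emission 598 nm, BODIPY TMR filters | controls = S159A mutant high control, sample median low control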
pPAFAH inh: inhibitors of human plasma PAF acetylhydrolase (pPAFAH) | Q13093 | recombinant pPAFAH, FP-rhodamine probe fluorescence polarization | inhibition, % at 3.39 µM | hit rate 1.5% among 330,000 | AID 463082;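 active = inhibition above the mean inhibition across the screen plus 3 SD, cut at about 25% in these data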;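 note: inhibitors block binding of the rhodamine activity-based probe so polarization drops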
PAFAH1B2 inh: blocks human PAF acetylhydrolase 1b catalytic subunit 2. hit rate 1.2% among 340,000. recombinant PAFAH1B2, FP-rhodamine activity probe, fluorescence polarization. inhibition, % at 3.39 µM;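 active = inhibition above the mean of all tested compounds plus 3 SD, cut at about 24% in these data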
PAFAH1B3 FP inh: blocks human PAF acetylhydrolase 1B catalytic subunit 3. recombinant PAFAH1B3, FP-rhodamine probe, fluorescence polarization. inhibition, % at 3.39 µM. hit rate 0.28% among 340,000;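 active = inhibition above the screen-wide average of all tested compounds plus 3 SD, cut at about 25% in these data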
HTRA1 inh: inhibitors of human serine peptidase HTRA1; recombinant HTRA1, FP-rhodamine activity-based probe, fluorescence polarization; inhibition, % at 5.96 µM; Q92743; hit rate 0.5% among 340,000; in the data active = inhibition above about 36%
Target sequence (Q92743 whole entry, looked up): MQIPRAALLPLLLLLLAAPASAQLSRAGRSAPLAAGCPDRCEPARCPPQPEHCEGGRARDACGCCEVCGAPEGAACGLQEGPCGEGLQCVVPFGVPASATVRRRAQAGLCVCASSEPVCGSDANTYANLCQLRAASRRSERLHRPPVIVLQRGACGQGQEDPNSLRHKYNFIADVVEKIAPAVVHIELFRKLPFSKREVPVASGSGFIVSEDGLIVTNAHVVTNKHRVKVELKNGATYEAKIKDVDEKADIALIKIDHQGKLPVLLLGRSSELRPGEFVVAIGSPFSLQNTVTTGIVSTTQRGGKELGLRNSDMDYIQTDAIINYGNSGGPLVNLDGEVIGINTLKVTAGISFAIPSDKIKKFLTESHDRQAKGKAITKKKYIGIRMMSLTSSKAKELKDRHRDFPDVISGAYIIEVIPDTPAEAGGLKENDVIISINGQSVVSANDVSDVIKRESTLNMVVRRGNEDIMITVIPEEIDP
A number is an active result; . = inactive; / = no result given.

SMILES | PAFAH2 FP inh | ABHD4 inh | pPAFAH inh | PAFAH1B2 inh | PAFAH1B3 FP inh | HTRA1 inh
Cc1c(C(c2ccccc2O)c2c(C)n(C)n(-c3ccccc3)c2=O)c(=O)n(-c2ccccc2)n1C | . | . | . | . | . | .
O=S(=O)(N/N=C/c1ccc2c(c1)OCO2)c1ccc(Br)cc1 | . | . | . | 25.6 | . | .
O=C(C[C@@H]1C/C=C\C[C@H](Cc2ccc(F)cc2)C(=O)OC[C@@H](Cc2c[nH]c3ccccc23)NC1=O)NCCO | . | . | . | . | . | .
Cc1ccc2[nH]cc(CCNS(=O)(=O)c3ccc(F)cc3)c2c1 | . | . | / | 27 | . | .
Cc1ccc(C2C3CN(C(C)C)CC=C3C(C#N)=C(N)C2(C#N)C#N)cc1 (configuration not stated) | . | 34 | . | . | . | .
O=C(NCCCN1CCCC1=O)c1ccc(OCc2ccccc2)cc1 | . | . | . | . | . | .
CCCCNc1c(-c2ccc(SC(C)CC)cc2)nc2cnccn12 (configuration not stated) | . | / | 34 | . | 27 | .
O=C1C=C(N2CCCCC2)c2ccccc2C1=O | / | . | . | / | / | /
CCOc1ccc(NS(=O)(=O)c2ccc3c(c2)oc(=O)n3C)cc1 | . | . | 28 | . | . | .
COC(=O)[C@@]12CCCCC3=C1N(CCC3)C(=O)[C@H]2CC(=O)N1CCCCC1 | / | . | / | / | / | /
O=C(O)c1ccc(CSc2nnnn2-c2ccc(F)cc2)cc1 | . | . | . | . | . | .
CCCCCN1CCCCC(NC(=O)c2cccc(F)c2)C1=O (configuration not stated) | / | . | / | / | / | /
O=C(CCc1ccccc1)NNC(=O)Cc1ccc(Cl)cc1 | . | . | . | 24.6 | . | .
CCOc1ccc(C2=Nn3c(nnc3-c3ccccc3OC)SC2)cc1 | . | . | . | . | . | .
S=c1[nH]nc(CCSCc2ccccc2)n1-c1ccccc1 | . | . | . | 28 | . | .
CC1CCN(C2=NC(=O)N(c3ccc(Br)cc3)C(=O)C2)CC1 | / | . | / | / | / | /
CC12CC3CC(C)(C1)CC(C(=O)NC1=NCCS1)(C3)C2 | . | . | . | 28 | . | .
O=C(c1cc(-c2ccccc2)on1)N1CCCc2ccccc21 | . | . | . | . | . | .
O=c1c2ccccc2sc2ccc(NCCCN3CCOCC3)cc12 | . | . | . | . | . | .
CN1C(=O)C(CC(=O)Nc2ccc(F)cc2)N(CCCc2ccccc2)C1=S (configuration not stated) | . | . | . | 27.0 | . | .
Cc1cc(NC(=O)CSc2nc3ccccc3c(=O)n2C2CCCC2)no1 | . | . | 30 | . | . | .
Cc1ccc(NS(=O)(=O)c2ccc3c(c2)oc(=O)n3C)cc1F | . | . | 31 | . | . | .
O=C(NN=C1CCN(Cc2ccccc2)CC1)c1ccccc1O | . | . | . | . | . | .
C[C@H]1[C@@H](O)CC[C@@]23CCCN2C(=O)CCC[C@@H]13 | / | . | / | / | / | /
Cc1nc(NC(=O)COC(=O)CCc2ccccc2)c(Cl)cc1Cl | . | . | . | . | . | .
SMILES | PAFAH2 FP inh | ABHD4 inh | pPAFAH inh | PAFAH1B2 inh | PAFAH1B3 FP inh | HTRA1 inh
O=C(COC(=O)c1ccc(S(=O)(=O)N2CCCCC2)cc1)Nc1ccccc1 | . | . | . | . | . | .
CCOC(=O)[C@@]12CCCC=C1N(CCc1ccc(Cl)cc1)C(=O)[C@H]2CC(=O)NCc1ccc(C)o1 | / | . | / | / | / | /
CCN(c1ccccc1)S(=O)(=O)c1ccc(Cl)c(NC(=O)COC(=O)c2ccc(O)cc2)c1 | 67 | . | 34 | . | . | .
O=C1CC(c2cccc(Br)c2)c2cc3c(cc2N1)CCC3 (configuration not stated) | . | . | 28 | . | . | .
CC(NS(=O)(=O)c1ccc(N)cc1)C1CC2CCC1C2 (configuration not stated) | . | . | . | . | . | .
Cc1ccc(S(=O)(=O)Oc2ccc(/C=N/NC(=O)c3nn(C)cc3[N+](=O)[O-])cc2)cc1 | . | . | . | 28 | . | .
C=CCOc1c(Cl)cc(CNc2ccc(C)c(Cl)c2)cc1OC | / | / | . | / | / | /
COc1ccc([C@@H]2CC=C(C(=O)O)[C@H](c3ccc(Br)cc3)N2S(=O)(=O)c2ccc(C)cc2)cc1OC | . | . | . | . | . | .
C=CCOC(=O)N1CCN(C(=O)c2ccc3c(c2)nc(C)n3C2CCCC2)CC1 | / | . | / | / | / | /
O=S(=O)(c1ccc(Cl)cc1)N1CCN(CCc2ccccc2)CC1 | . | . | . | 28 | . | .
O=C(Cn1nc(-c2ccccc2)ccc1=O)NCCc1cccc(F)c1 | / | . | / | / | / | /
O=C1[C@H]2[C@H](C=CC[C@H]2C(=O)N2CCOCC2)CCN1Cc1ccc(Cl)c(Cl)c1 | / | . | . | / | / | /
CCOC(=O)n1cc(C(=O)c2ccccc2O)cn1 | . | . | . | . | . | .
O=C(NCC(c1ccco1)N1CCCC1)c1ccc(S(=O)(=O)Nc2ccc(F)cc2)cc1 (configuration not stated) | . | . | 29 | . | . | .
O=C1N[C@@H](Cc2ccccc2)COC(=O)[C@@H](Cc2ccc(F)cc2)CC/C=C/C[C@@H]1CC(=O)N(CCO)Cc1ccccc1 | . | . | . | 25.9 | . | .
Cc1ccc(-c2c(NC(=O)C3CC3)nc3ncccn23)cc1 | / | . | / | / | / | /
O=C(N/N=C/c1ccc(O)c(Br)c1)c1cc2c(ccc3ccccc32)o1 | . | . | / | . | . | .
COc1ccc(-c2sc3ccccc3c2-c2ccc(OCCN3CCCCC3)cc2)cc1 | . | . | . | . | . | .
Cc1cccc(Cn2cc(CN3CC(N(C)CCOC(=O)c4cc(C)cc(C)c4)CS3(=O)=O)nn2)c1 (configuration not stated) | / | . | / | / | / | /
NS(=O)(=O)c1ccc(N/C=C\C(=O)c2ccc(F)cc2)cc1 | . | . | . | . | . | .
COc1ccc(C(=NNc2ccccc2C(=O)O)c2ccc(OC)cc2)cc1 | . | . | 33.2 | . | . | .
COc1cc(CNC(=O)CCCC/C=C/C(C)C)ccc1O | . | . | 25 | . | . | .
Cc1cccc(CS(=O)(=O)Cc2ccc(C(=O)NCc3ccco3)o2)c1 | . | . | 25 | . | . | .
O=C(c1cc(-c2ccco2)nc2ccccc12)N1CCN(Cc2ccccc2)CC1 | . | . | . | . | . | .
CCn1c(=O)c2c(n3cnnc13)-c1ccccc1CC21CCCCC1 | . | . | . | 25.6 | . | .
N#Cc1ccc(-c2ccco2)nc1SCC(=O)c1ccc(Cl)cc1 | . | . | 39 | . | . | .
COc1ccc(CN2C/C(=C/C3=CCCCC3)N(C(=O)OCc3ccccc3)C2=N)c(OC)c1 | / | . | / | / | / | /
CC(=O)C[C@@H](O)CC(=O)[C@H]1OC(=O)CCCCCCCCc2ccccc21 | . | . | . | 43 | . | .
CCn1cnc2cc(NCc3ccc(OC)cc3)ccc21 | . | . | . | . | . | .
CCCCNC(=O)C(c1ccc(OCC(=O)OC)c(C(=O)OC)c1)N(CCOC)C(=O)CCCCCN1C(=O)NC(c2ccc(-c3ccccc3)cc2)C(C(=O)OCc2ccccc2)=C1C (configuration not stated) | / | . | 49.3 | / | / | /
